Data from ChEMBL document CHEMBL5376013, “Design, synthesis and biological evaluation of novel morpholinopyrimidine-5-carbonitrile derivatives as dual PI3K/mTOR inhibitors” (RSC Med Chem, 2024).

Legend:
Assay type in all cases: functional
Settings in all cases: read-out: GI
A498 = experiment: Antitumor activity against human A498 cells assessed as growth inhibition at 10 uM relative to control
In short: (§1)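 After drug addition, plates were incubated 48 h at 37 °C under 5% CO2. Adherent cells were fixed with cold TCA (10% final, 60 min, 4 °C) and suspension cells with 16% final TCA. Staining used 0.4% SRB in 1% acetic acid, solubilized in 10 mM trizma, read at A515. Percent growth was calculated from time-zero, control and treated absorbances.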

OVCAR-5 = experiment: Antitumor activity against human OVCAR-5 cells assessed as growth inhibition at 10 uM relative to control; in short: as §1
OVCAR-3 = experiment: Antitumor activity against human OVCAR-3 cells assessed as growth inhibition at 10 uM relative to control; in short: as §1
SNB-19 = experiment: Antitumor activity against human SNB-19 cells assessed as growth inhibition at 10 uM relative to control
In short: (§2)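 Drug exposure 48 h at 37 °C, 5% CO2. Adherent cells fixed with cold TCA (10% final), suspension cells with TCA (16% final). Stained with 0.4% SRB in 1% acetic acid, dissolved in 10 mM Tris, A515. Growth relative to time-zero and untreated control.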

SK-OV-3 = experiment: Antitumor activity against human SK-OV-3 cells assessed as growth inhibition at 10 uM relative to control; in short: as §2
KM12 = experiment: Antitumor activity against human KM12 cells assessed as growth inhibition at 10 uM relative to control; in short: as §1
SK-MEL-2 = experiment: Antitumor activity against human SK-MEL-2 cells assessed as growth inhibition at 10 uM relative to control; in short: as §1
ACHN = experiment: Antitumor activity against human ACHN cells assessed as growth inhibition at 10 uM relative to control; in short: as §1
SW-620 = experiment: Antitumor activity against human SW-620 cells assessed as growth inhibition at 10 uM relative to control; in short: as §2
HCT-15 = experiment: Antitumor activity against human HCT-15 cells assessed as growth inhibition at 10 uM relative to control; in short: as §1
SK-MEL-28 = experiment: Antitumor activity against human SK-MEL-28 cells assessed as growth inhibition at 10 uM relative to control; in short: as §2
BT-549 = experiment: Antitumor activity against human BT-549 cells assessed as growth inhibition at 10 uM relative to control; in short: as §1
SF-539 = experiment: Antitumor activity against human SF-539 cells assessed as growth inhibition at 10 uM relative to control; in short: as §1
NCI-H522 = experiment: Antitumor activity against human NCI-H522 cells assessed as growth inhibition at 10 uM relative to control; in short: as §1
NCI/ADR-RES = experiment: Antitumor activity against human NCI-ADR-RES cells assessed as growth inhibition at 10 uM relative to control; in short: as §1
LOX IMVI = experiment: Antitumor activity against human LOX IMVI cells assessed as growth inhibition at 10 uM relative to control; in short: as §1
CCRF-CEM = experiment: Antitumor activity against human CCRF-CEM cells assessed as growth inhibition at 10 uM relative to control; in short: as §1
SN12C = experiment: Antitumor activity against human SN12C cells assessed as growth inhibition at 10 uM relative to control; in short: as §2
OVCAR-8 = experiment: Antitumor activity against human OVCAR-8 cells assessed as growth inhibition at 10 uM relative to control; in short: as §1
Malme-3M = experiment: Antitumor activity against human Malme-3M cells assessed as growth inhibition at 10 uM relative to control; in short: as §1
SF-268 = experiment: Antitumor activity against human SF-268 cells assessed as growth inhibition at 10 uM relative to control; in short: as §1
MOLT-4 = experiment: Antitumor activity against human MOLT-4 cells assessed as growth inhibition at 10 uM relative to control; in short: as §1
DU-145 = experiment: Antitumor activity against human DU-145 cells assessed as growth inhibition at 10 uM relative to control; in short: as §1
RPMI-8226 = experiment: Antitumor activity against human RPMI-8226 cells assessed as growth inhibition at 10 uM relative to control; in short: as §1
SK-MEL-5 = experiment: Antitumor activity against human SK-MEL-5 cells assessed as growth inhibition at 10 uM relative to control; in short: as §2
T47D = experiment: Antitumor activity against human T47D cells assessed as growth inhibition at 10 uM relative to control; in short: as §2
M14 = experiment: Antitumor activity against human M14 cells assessed as growth inhibition at 10 uM relative to control; in short: as §1
COLO 205 = experiment: Antitumor activity against human COLO 205 cells assessed as growth inhibition at 10 uM relative to control; in short: as §1
HT-29 = experiment: Antitumor activity against human HT-29 cells assessed as growth inhibition at 10 uM relative to control; in short: as §1
UACC-62 = experiment: Antitumor activity against human UACC-62 cells assessed as growth inhibition at 10 uM relative to control; in short: as §2
EKVX = experiment: Antitumor activity against human EKVX cells assessed as growth inhibition at 10 uM relative to control; in short: as §1
PC-3 = experiment: Antitumor activity against human PC-3 cells assessed as growth inhibition at 10 uM relative to control; in short: as §1
MCF7 = experiment: Antitumor activity against human MCF7 cells assessed as growth inhibition at 10 uM relative to control; in short: as §1
NCI-H322M = experiment: Antitumor activity against human NCI-H322M cells assessed as growth inhibition at 10 uM relative to control; in short: as §1
NCI-H23 = experiment: Antitumor activity against human NCI-H23 cells assessed as growth inhibition at 10 uM relative to control; in short: as §1
U-251 = experiment: Antitumor activity against human U-251 cells assessed as growth inhibition at 10 uM relative to control; in short: as §2
NCI-H226 = experiment: Antitumor activity against human NCI-H226 cells assessed as growth inhibition at 10 uM relative to control; in short: as §1
RXF 393 = experiment: Antitumor activity against human RXF 393 cells assessed as growth inhibition at 10 uM relative to control; in short: as §1
MDA-MB-435 = experiment: Antitumor activity against human MDA-MB-435 cells assessed as growth inhibition at 10 uM relative to control; in short: as §1
786-0 = experiment: Antitumor activity against human 786-0 cells assessed as growth inhibition at 10 uM relative to control; in short: as §1
UACC-257 = experiment: Antitumor activity against human UACC-257 cells assessed as growth inhibition at 10 uM relative to control; in short: as §2
SNB-75 = experiment: Antitumor activity against human SNB-75 cells assessed as growth inhibition at 10 uM relative to control; in short: as §2
TK-10 = experiment: Antitumor activity against human TK-10 cells assessed as growth inhibition at 10 uM relative to control; in short: as §2
K562 = experiment: Antitumor activity against human K562 cells assessed as growth inhibition at 10 uM relative to control; in short: as §1
CAKI-1 = experiment: Antitumor activity against human CAKI-1 cells assessed as growth inhibition at 10 uM relative to control; in short: as §1
HCT-116 = experiment: Antitumor activity against human HCT-116 cells assessed as growth inhibition at 10 uM relative to control; in short: as §1

## N#Cc1c(-c2ccc(Cl)cc2)nc(N/N=C/c2cccc(O)c2)nc1N1CCOCC1
A498
  inhibition of growth at 10 µM: 24.9%
OVCAR-5
  inhibition of growth at 10 µM: < 1%
OVCAR-3
  inhibition of growth at 10 µM: 22.3%
SNB-19
  inhibition of growth at 10 µM: 13.1%
SK-OV-3
  inhibition of growth at 10 µM: < 1%
KM12
  inhibition of growth at 10 µM: 24%
SK-MEL-2
  inhibition of growth at 10 µM: < 1%
ACHN
  inhibition of growth at 10 µM: 39.1%
SW-620
  inhibition of growth at 10 µM: 35.2%
HCT-15
  inhibition of growth at 10 µM: 55.3%
SK-MEL-28
  inhibition of growth at 10 µM: 22.9%
BT-549
  inhibition of growth at 10 µM: 26.9%
SF-539
  inhibition of growth at 10 µM: 32.2%
NCI-H522
  inhibition of growth at 10 µM: 25.2%
NCI/ADR-RES
  inhibition of growth at 10 µM: 35.1%
LOX IMVI
  inhibition of growth at 10 µM: 38.2%
CCRF-CEM
  inhibition of growth at 10 µM: 63.8%
SN12C
  inhibition of growth at 10 µM: 21.7%
OVCAR-8
  inhibition of growth at 10 µM: 34.6%
Malme-3M
  inhibition of growth at 10 µM: < 1%
SF-268
  inhibition of growth at 10 µM: 18.1%
MOLT-4
  inhibition of growth at 10 µM: 60.2%
DU-145
  inhibition of growth at 10 µM: 36.6%
RPMI-8226
  inhibition of growth at 10 µM: 62.6%
SK-MEL-5
  inhibition of growth at 10 µM: 23.5%
T47D
  inhibition of growth at 10 µM: 35.4%
M14
  inhibition of growth at 10 µM: 33.4%
COLO 205
  inhibition of growth at 10 µM: 14.8%
HT-29
  inhibition of growth at 10 µM: 30.2%
UACC-62
  inhibition of growth at 10 µM: < 1%
EKVX
  inhibition of growth at 10 µM: 33.4%
PC-3
  inhibition of growth at 10 µM: 36.2%
MCF7
  inhibition of growth at 10 µM: < 39.9%
NCI-H322M
  inhibition of growth at 10 µM: 13.7%
NCI-H23
  inhibition of growth at 10 µM: < 1%
U-251
  inhibition of growth at 10 µM: 14.2%
NCI-H226
  inhibition of growth at 10 µM: 36.7%
RXF 393
  inhibition of growth at 10 µM: < 1%
MDA-MB-435
  inhibition of growth at 10 µM: 13%
786-0
  inhibition of growth at 10 µM: 35.7%
UACC-257
  inhibition of growth at 10 µM: < 1%
SNB-75
  inhibition of growth at 10 µM: 53.9%
TK-10
  inhibition of growth at 10 µM: 21%
K562
  inhibition of growth at 10 µM: 54.9%
CAKI-1
  inhibition of growth at 10 µM: 29.9%
HCT-116
  inhibition of growth at 10 µM: 42.1%
